The source made the active and inactive calls. No cut-off for these calls is given here.
Columns and labels:
[1] = Cytotoxicity against BHK cells infected with West Nile virus replicon assessed as cell viability after 3 days by CellTiter 96 aqueous one solution cell proliferation assay; type: cell-based, Mesocricetus auratus; conditions: hamster, 72 h
Procedure, shortened: (§1)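 WNV replicon BHK cells, about 3 × 10^3/well, plated without antibiotic selection; next day compound in DMSO (10 μM final for screening, or eight serial dilutions), 3 days at 37°C, 5% CO2. Tetrazolium reagent, absorbance 450 nm, triplicate means versus DMSO wells; CC50 = 50% reduction in proliferation; CC50s mean ± SD of two experiments, top dose 200 μM.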

Dengue virus [2] = experiment: Antiviral activity against Dengue virus infected in BHK pD2-hRucPac-2ATG cells assessed as inhibition of viral replication after 3 days by luciferase reporter gene assay; type: functional, organism-based; conditions: 72 h
Procedure, shortened: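 BHK DENV subgenomic replicon line carrying Renilla luciferase, kept on 3 μg/mL puromycin; 1.5 × 10^3 cells/well plated without selection, compounds in DMSO added next day to triplicate wells, at 10 μM final for screening or eight serial dilutions. Live-cell Renilla substrate after 3 days, luminescence versus DMSO wells; EC50 = 50% luciferase reduction; MPA 1 μM control.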

[3] = Cytotoxicity against BHK cells infected with Dengue virus replicon assessed as cell viability after 3 days by CellTiter 96 aqueous one solution cell proliferation assay; type: cell-based, Mesocricetus auratus; conditions: hamster, 72 h
Procedure, shortened: as §1, with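 “DENV” for “WNV”, “1.5” for “about 3”, “Tetrazolium (MTS-type)” for “Tetrazolium”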

dengue virus type 2 [4] = experiment: Antiviral activity against Dengue virus type 2 New Guinea C infected in African green monkey Vero cells assessed as reduction in viral titer at 10 uM after 2 days by Giemsa staining assay relative to control; type: functional; design: scale not given: the % may be the effect or the level left
Procedure, shortened: (§2)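 Vero cells, 4 × 10^5/well, infected with DENV-2 New Guinea C at MOI 0.2 for 2 h at 37°C, washed, then compound added (10 μM; MPA 1.0 μM). Supernatant taken after 2 days, clarified, 10-fold dilutions plaqued on Vero under methylcellulose for 5 days, fixed, Giemsa-stained; titer as PFU/mL, percent reduction; 10 μM from two experiments, 1.0 μM from one.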

[5] = test system: Human immunodeficiency virus 1; experiment: Antiviral activity against HIV1; type: functional, organism-based
dengue virus type 3 = experiment: Displacement of [3H]-SAM from biotinylated Dengue virus 3 methyltransferase expressed in Escherichia coli at 20 uM preincubated for 20 mins followed by [3H]-SAM addition measured after 15 mins by scintillation counting analysis
Procedure, shortened: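 Biotinylated refolded E. coli-expressed DENV3 MTase (580 nM) with SPA beads (1.5 mg/mL) and 20 μM competitor (compound, SAM or sinefungin) in Tris pH 7.5 buffer with NaCl, KCl, MgCl2, MnCl2, CHAPS, 20 min at 23°C; 3H-SAM (425 nM) added, 15 min at 23°C, centrifuged, scintillation proximity counting.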

[6] = target: Human immunodeficiency virus type 1 reverse transcriptase (Human immunodeficiency virus 1) (UniProt Q72547); experiment: Inhibition of HIV1 reverse transcriptase
[7] = test system: unidentified influenza virus; experiment: Antiviral activity against Influenzae virus; type: functional, organism-based
Human betaherpesvirus 5 = experiment: Antiviral activity against Human cytomegalovirus; type: functional, organism-based
Hepatitis C virus = experiment: Antiviral activity against HCV; type: functional, organism-based; conditions: Hepacivirus hominis
West Nile virus [8] = experiment: Antiviral activity against West Nile virus infected in BHK-WII RepRen1B cells assessed as inhibition of viral replication at 10 uM after 3 days by luciferase reporter gene assay relative to control; type: functional; conditions: 72 h
Procedure, shortened: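 Compound (DMSO, 10 μM final) added next day in triplicate; lycorine 1 μM served as control inhibitor. Three days on, live-cell Renilla substrate (1:1000 in phenol-red-free DME, 10% FBS) replaced medium. Luminescence measured; triplicate means compared with DMSO-alone wells.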

[9] = Cytotoxicity against BHK cells infected with West Nile virus replicon assessed as cell viability at 10 uM after 3 days by CellTiter 96 aqueous one solution cell proliferation assay relative to control; type: cell-based, Mesocricetus auratus; conditions: hamster, bhk, 72 h, 10 µM; procedure, shortened: as §1
Dengue virus [10] = experiment: Antiviral activity against Dengue virus infected in BHK pD2-hRucPac-2ATG cells assessed as inhibition of viral replication at 10 uM after 3 days by luciferase reporter gene assay relative to control; type: functional; conditions: 72 h
Procedure, shortened: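 Renilla luciferase-bearing DENV subgenomic replicon BHK cells, kept on 3 μg/mL puromycin, seeded at 1.5 × 10^3/well without selection. Next day, 10 μM final compound in DMSO added to triplicate wells; MPA 1 μM as control inhibitor. After 3 days, medium swapped for live-cell Renilla substrate (1:1000, phenol-red-free DME, 10% FBS). Luminescence read; triplicate mean compared with DMSO-only wells.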

[11] = Cytotoxicity against BHK cells infected with Dengue virus replicon assessed as cell viability at 10 uM after 3 days by CellTiter 96 aqueous one solution cell proliferation assay relative to control; type: cell-based, Mesocricetus auratus; conditions: hamster, bhk, 72 h, 10 µM
Procedure, shortened: as §1, with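 “DENV” for “WNV”, “1.5” for “about 3”, “Tetrazolium (MTS-type)” for “Tetrazolium”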

West Nile virus [12] = experiment: Antiviral activity against West Nile virus infected in BHK-WII RepRen1B cells assessed as inhibition of viral replication after 3 days by luciferase reporter gene assay; type: functional, organism-based; conditions: 72 h
dengue virus type 2 [13] = experiment: Antiviral activity against Dengue virus type 2 New Guinea C infected in African green monkey Vero cells assessed as reduction in viral titer at 1 uM after 2 days by Giemsa staining assay relative to control; type: functional; design: scale not given: the % may be the effect or the level left; procedure, shortened: as §2

| SMILES | CC50 [1] | EC50 (Dengue virus [2]) | CC50 [3] | Activity (dengue virus type 2 [4]) | Activity [5] | inhibition (dengue virus type 3) | inhibition [6] | Activity [7] | Activity (Human betaherpesvirus 5) | Activity (Hepatitis C virus) | inhibition at 10 µM (West Nile virus [8]) | Activity [9] | inhibition at 10 µM (Dengue virus [10]) | Activity [11] | EC50 (West Nile virus [12]) | Activity (dengue virus type 2 [13]) |
| --- | --- | --- | --- | --- | --- | --- | --- | --- | --- | --- | --- | --- | --- | --- | --- | --- |
| COc1ccc2cc(-c3cn([C@H]4C[C@H](n5cc(C)c(=O)[nH]c5=O)O[C@@H]4CO[Si](C)(C)C(C)(C)C)nn3)ccc2c1 | > 200 µM | 8.4 µM | 21 µM | 98% | inactive | Active | inactive | inactive | inactive | inactive | 92% | 100% | 57% | 96% | 7.4 µM |  |
| Cc1cn([C@H]2C[C@H](n3nncc3C3CCCCC3)[C@@H](CO[Si](C)(C)C(C)(C)C)O2)c(=O)[nH]c1=O | 24 µM | 7.5 µM | 22 µM |  | inactive | Active | inactive | inactive | inactive | inactive | 85% | 100% | 75% | 93% | 7.1 µM |  |
| Cc1cn([C@H]2C[C@H](NC(=O)CCCCc3ccc(F)cc3)[C@@H](CO[Si](C)(C)C(C)(C)C)O2)c(=O)[nH]c1=O | 23 µM | 9.6 µM | 22 µM | 67% |  | Active |  |  |  |  |  |  |  |  | 15 µM |  |
| COc1c(C)c2c(c(O)c1C/C=C(\C)CCC(=O)O)C(=O)OC2 [MYCOPHENOLIC ACID] |  |  |  |  |  |  |  |  |  |  |  |  |  |  |  | 68% |
| COc1ccc2cc(-c3cnnn3[C@H]3C[C@H](n4cc(C)c(=O)[nH]c4=O)O[C@@H]3CO[Si](C)(C)C(C)(C)C)ccc2c1 | 13 µM | 7.3 µM | 7.9 µM |  | inactive | Active | inactive | inactive | inactive | inactive | 97% | 100% | 85% | 86% | 2.9 µM |  |
| Cc1cn([C@H]2C[C@H](n3nncc3-c3ccccc3)[C@@H](CO[Si](C)(C)C(C)(C)C)O2)c(=O)[nH]c1=O | 32 µM | 14 µM | 31 µM |  | inactive | Active | inactive | inactive | inactive | inactive | 93% | 99% | 51% | 93% | 8.4 µM |  |
| Cc1cn([C@H]2C[C@H](NS(=O)(=O)c3ccc4ccccc4c3)[C@@H](CO[Si](C)(C)C(C)(C)C)O2)c(=O)[nH]c1=O | 12 µM | 7.4 µM | 14 µM |  |  | Active |  |  |  |  |  |  |  |  | 8.4 µM |  |
| Cc1cn([C@H]2C[C@H](NC(=O)Nc3cccc4ccccc34)[C@@H](CO[Si](C)(C)C(C)(C)C)O2)c(=O)[nH]c1=O |  | 11 µM | 23 µM |  |  | Active |  |  |  |  |  |  |  |  |  |  |
| Cc1cn([C@H]2C[C@H](N3C(=O)CSC3c3ccc4[nH]ccc4c3)[C@@H](CO[Si](C)(C)C(C)(C)C)O2)c(=O)[nH]c1=O (mixture of isomers) | 15 µM |  |  |  | inactive | Active | inactive | inactive | inactive | inactive | 92% | 99% | 49% | 99% | 3.4 µM |  |

From ChEMBL document CHEMBL3576816, “5'-Silylated 3'-1,2,3-triazolyl Thymidine Analogues as Inhibitors of West Nile Virus and Dengue Virus” (J Med Chem, 2015)
